An excerpt weighted towards active compounds, which were near 2.9% of everything screened.
Wee1 stabilizer – Wee1 degradation inhibitors, primary screen, cell-based, HeLa, Wee1K328M-luciferase, luminescence; hit rate 1.2% among 220,000; reporter increase, % at 5 µM; AID 1321, 2008; HeLa Luc-Wee1K328M stability; 100% = proteasome inhibitor MG132 effect; Wee1-like protein kinase (Homo sapiens), P30291;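 active means activation above the mean of all tested compounds plus 3 SD, set per screening run, cut at about 8.8% in these data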;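 further: cells exposed to compound for 20 h before luminescence read; 0% = DMSO alone and 100% = MG132 at 30 µM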
Target sequence (P30291 whole entry K328M): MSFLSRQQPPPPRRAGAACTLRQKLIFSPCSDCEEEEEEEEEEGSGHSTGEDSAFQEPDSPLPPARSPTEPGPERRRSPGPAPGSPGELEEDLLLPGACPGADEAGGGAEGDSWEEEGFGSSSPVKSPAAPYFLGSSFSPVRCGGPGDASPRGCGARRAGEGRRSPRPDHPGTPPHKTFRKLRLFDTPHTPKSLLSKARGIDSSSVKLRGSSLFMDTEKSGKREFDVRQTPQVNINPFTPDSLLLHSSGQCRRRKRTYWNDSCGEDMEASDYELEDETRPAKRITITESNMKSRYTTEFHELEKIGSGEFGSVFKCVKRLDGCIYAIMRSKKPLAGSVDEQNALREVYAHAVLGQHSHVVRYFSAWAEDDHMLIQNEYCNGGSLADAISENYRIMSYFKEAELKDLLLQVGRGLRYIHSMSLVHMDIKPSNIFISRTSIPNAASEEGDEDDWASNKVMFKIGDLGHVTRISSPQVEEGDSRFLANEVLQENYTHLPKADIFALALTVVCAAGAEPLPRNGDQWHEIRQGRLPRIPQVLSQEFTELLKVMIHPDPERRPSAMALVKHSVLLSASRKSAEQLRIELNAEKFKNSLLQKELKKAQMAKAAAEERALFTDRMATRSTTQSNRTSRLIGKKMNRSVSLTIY
RanGTP-Imp inh – inhibitors of RanGTP-importin-beta interaction, primary screen, biochemical, FRET, CFP-Ran, YFP-importin-beta, homogeneous | cell-free CFP-Ran/YFP-importin-beta FRET ratio | inhibition, % (concentration not given with the values) | hit rate 1.1% among 300,000;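 active means more than half of the replicate wells show a fall in the fluorescence ratio signal beyond about 16%, limit read from the data, passing the limit was not always enough; inconclusive means exactly half of the replicate wells pass the set limit; inactive means fewer than half of replicates pass the limit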;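 further: 0% = DMSO wells and 100% = Ran loaded with GDP instead of GTP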
Runt-CBFb FRET – inhibitors of RUNX1 Runt–CBFb binding, primary screen, biochemical, FRET, Cerulean-Runt, Venus-CBFb, uHTS; Runt-related transcription factor 1 (Homo sapiens) + Core-binding factor subunit beta …; Cerulean-Runt/Venus-CBFb FRET ratio 530/480, 1 h; inhibition, % at 20 µM; hit rate 0.46% among 220,000;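 active means inhibition over about 50% at 20 µM in the single-dose screen, limit read from the data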;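 further: 0% = DMSO wells and 100% = excess unlabeled CBFb competitor control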
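Measured by: fluorescence energy transfer, 422 nm excitation, 530/480 nm emission; Assay system: Cerulean-Runt domain; Medium: Tris pH 7.5 buffer with BSA; Measure: loss of energy transfer signal; Controls: 5 µM unlabeled CBFb as full-inhibition high control; Incubation: protein complex preformed 1 h, compound exposure 1 h, room temperature, dark.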
AI-2 QS mod – Vibrio harveyi AI-2 quorum sensing modulators, primary screen, JMH597 strain, luminescence/OD600 ratio | AID 2094, 2009 | hit rate 0.4% among 300,000 | activity change, % at 7.5 µM | Vibrio harveyi JMH597 AI-2 luminescence/OD600 ratio, 9 h; stronger effect = lower value; strain lacks LuxN and CqsS sensors; 0 = neutral-control median; in the data active means activity change below about -75%, passing the limit was not always enough; inconclusive means no clear call, values can overlap the other calls;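 further: luminescence divided by OD600 gain over 9 h not by final OD600 alone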
proKLK7 act – proKLK7 zymogen activators, primary screen, biochemical, fluorescence intensity; Kallikrein-7 (Homo sapiens), P49862; purified proKLK7, EDANS-DABCYL substrate fluorescence; 100% is mature enzyme control, 0% vehicle; AID 652039, 2013; activation, % at 7 µM; hit rate 0.9% among 370,000;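 active means activation above the mean of all tested compounds plus 3 SD, computed per campaign excluding outliers beyond control limits, cut at about 13% in these data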
Runt-SMMHC FRET – inhibitors of RUNX1 Runt–CBFb-SMMHC binding, primary screen, biochemical, FRET, Cerulean-Runt, Venus-CBFb-SMMHC, uHTS; hit rate 0.74% among 220,000; Runt-related transcription factor 1 (Homo sapiens) + Core-binding factor subunit beta …; inhibition, % at 20 µM; Cerulean-Runt/Venus-CBFb-SMMHC FRET ratio 530/480, 1 h;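 active means mean inhibition across duplicate retests at 20 µM reaching about 50%, limit read from the data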;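 further: 0% = DMSO wells and 100% = wells with excess untagged CBFb-SMMHC; inhibitors lower the FRET ratio by blocking Runt binding to CBFb-SMMHC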
KLK7 act conf – proKLK7 zymogen activators, confirmation, biochemical, fluorescence intensity, triplicate; hit rate 68% among 3,200; purified proKLK7, EDANS-DABCYL substrate fluorescence; scaled: vehicle 0, mature enzyme 100; activation, % at 7 µM; AID 686949, 2013; shares compounds with proKLK7 act;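 active means activation, as change over the incubation, above the mean of all tested compounds plus 3 SD, cut at about 13% in these data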
EDANS-DABCYL int – EDANS-DABCYL substrate optical interference, artefact control for kallikrein-7 zymogen activator project, biochemical, fluorescence intensity, high throughput; shares compounds with proKLK7 act; no enzyme, 4 h; solvent 0%, active enzyme control 100%; activation, % at 7 µM; hit rate 80% among 3,200; AID 686952, 2013;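 active means activation above the all-compound mean plus 3 SD, ignoring values outside control-based bounds, cut at about 4.8% in these data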;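 further: value is the 4 h activation minus the activation read at time zero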
Numbers without * were called inactive; ? = inconclusive; / = no result shown.

SMILES	Wee1 stabilizer	RanGTP-Imp inh	Runt-CBFb FRET	AI-2 QS mod	proKLK7 act	Runt-SMMHC FRET	KLK7 act conf	EDANS-DABCYL int
CCOC(=O)C1CCN(C(=O)CN2C(=O)C(CC)Oc3ccccc32)CC1 (configuration not stated)	-1.1	-1.9	1.1	18.0	0.0	-0.7	/	/
Cc1ccccc1NC(=O)CSc1nc(N)c(C#N)c(-c2cccs2)c1C#N	3.4	1.8	-3.2	26.0	-7.1	-3.5	/	/
O=S1(=O)c2ccc(N3CCCC3)cc2Oc2ccccc2CN1Cc1cn(Cc2ccc(F)cc2)nn1	/	/	/	/	-0.2	/	/	/
COC(=O)[C@]12C[C@H](CC(=O)NCc3cccc(C(F)(F)F)c3)C(=O)N(CCc3ccc(OC)c(OC)c3)C1=C[C@H](COCc1ccccc1)O[C@@H]2C	/	/	/	/	-0.4	/	/	/
Nc1nc2ncccc2cc1C(=O)NCCc1cccs1	/	/	/	/	23.6*	/	21.6*	27.6*
CC(=O)N/C(=C\c1ccccc1)C(=O)OC/C=C/c1ccccc1	/	-2.9	/	16.9	0.0	/	/	/
COc1cccc(CC(=O)Nc2ccc(N3CCOCC3)c(S(=O)(=O)Nc3ccccc3OC)c2)c1	/	/	/	/	0.2	/	/	/
CCOc1nc2cccc(C(=O)O)c2n1Cc1ccc(-c2ccccc2-c2nn[nH]n2)cc1	/	/	/	/	-0.1	/	/	/
O=C(/C=C\c1ccccc1)Nc1nccs1	8.1	-2.1	0.7	-4.5	16.7*	-2.8	5.2	1.8
Cc1ccc2nc3c(c(N)c2c1)CCN3c1ccccc1	-1.0	2.5	23.5	13.9	105.7*	-10.5	-188.0	-83.7
COC(=O)COc1cc(C)cc2oc(=O)c(CC(=O)OC)c(C)c12	-2.0	2.2	0.1	10.1	73.5*	4.3	96.6*	99.4*
O=C(OCC(=O)N1CCN(C(=O)COC(=O)c2ccccc2NCCO)CC1)c1ccccc1NCCO	/	/	/	/	57.2*	/	-30.0	-30.9
CN(C)Cc1c(O)ccc2cc(-c3nc4ccccc4n3C)c(=O)oc12	/	132.4*	/	-12.2	78.3*	/	66.9*	77.4*
Cc1ccc2nc(N3CCN(C(=O)CCC(=O)O)CC3)nc(-c3ccccc3)c2c1	/	29.6*	/	6.8	27.5*	/	-40.0	-56.5
CCOCCC(=O)Nc1ccc2c(c1)c(=O)n(C)n2CC=C(C)C	/	/	/	/	25.7*	/	15.0*	17.2*
Fc1ccc(/C=N/n2cnn(Cc3ccccc3Cl)c2=S)cc1	-0.5	-1.0	14.9	19.2	-0.5	1.6	/	/
COC(=O)c1ccccc1NC(=O)c1cccc(NC(=O)c2ccc(Br)o2)c1C	1.5	-1.5	1.0	1.0	0.2	2.2	/	/
C=CCOc1ccc2c(OC)c3ccoc3nc2c1OC	1.3	1.7	0.6	4.0	18.7*	3.4	-6.4	-17.4
COc1ccc(/C=C/S(=O)(=O)NCC(C)C)c(CNC(=O)OC(C)(C)C)c1	/	/	/	/	-0.2	/	/	/
CCOC(=O)C1=C(N)Oc2cc(O)ccc2C1c1ccc(F)cc1F (configuration not stated)	/	10.8	/	23.1	2.5	/	/	/
COc1ccc(-c2c(NC(=O)C(C)C)n(C)c3ccccc3c2=O)cc1	-2.8	1.7	-0.4	0.7	16.3*	-2.0	17.5*	19.8*
O=c1nc2ccc(Cl)cn2c2ccc(S(=O)(=O)N3CCOCC3)cc12	/	?	/	20.5	19.8*	/	70.2*	78.5*
CN(C(=O)NC(=O)C1=C(N2CCOCC2)/C(=C/c2ccccc2)CC1)S(C)(=O)=O	2.1	1.1	1.1	9.3	146.2*	8.5	341.8*	331.7*
COc1ccc(CC(=O)Nc2ccc(-c3cn4ccccc4n3)cc2)cc1OC	-1.0	-1.6	-1.5	11.8	32.6*	-7.1	4.8	1.5
